Reference: ChEMBL document CHEMBL1781993, “Synthesis and biological evaluation of novel 7-acyl homocamptothecins as Topoisomerase I inhibitors” (Eur J Med Chem, 2011)
Calls of active or inactive are those of the source. The calls are words filed in the database; no cut-off is given here.

Columns and labels:
[1] = target: T1, Topoisomerase I (Bos taurus) (UniProt Q2HPH0); assay: Inhibition of calf thymus topoisomerase 1-mediated relaxation of supercoiled pBR322 assessed as increase in cleavable complex level after 15 mins using ethidium bromide staining by UV transilluminator analysis
T1 sequence (whole entry): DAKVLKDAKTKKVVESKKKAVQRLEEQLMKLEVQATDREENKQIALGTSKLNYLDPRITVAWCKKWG
Outline: (§1)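 Topo I with DNA was reacted with compound at 37 °C for 15 min. Reactions were stopped with SDS (0.5% final), then 6× loading buffer (0.1 mM EDTA, 7% glycerol, 0.01% xylene cyanol FF, 0.01% bromophenol blue) was added. Products were separated by gel. Compound concentrations were 1, 10 and 50 µM, and a topo I plus DNA sample without drug served as reference.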

[2] = target: T1, Topoisomerase I (Bos taurus); assay: Inhibition of calf thymus topoisomerase 1-mediated relaxation of supercoiled pBR322 at 10 uM after 15 mins using ethidium bromide staining by UV transilluminator analysis; outline: as §1
HCT-116 = assay: Cytotoxicity against human HCT116 cells after 3 days by MTT assay; assay type: functional, cell-based; settings: HCT-116, 72 h
Outline: (§2)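 After 3 days, MTT (5 mg/mL solution) was added and plates incubated a further 4 h. Formazan was dissolved in DMSO and absorbance read at 570 nm. Survival expressed as percentage of untreated control wells.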

MDA-MB-435 = assay: Cytotoxicity against human MDA-MB-435 cells after 3 days by MTT assay; assay type: functional, cell-based; settings: MDA-MB-435, 72 h; outline: as §2
A549 = assay: Cytotoxicity against human A549 cells after 3 days by MTT assay; assay type: functional, cell-based; settings: A549, 72 h; outline: as §2
[3] = target: T1, Topoisomerase I (Bos taurus); assay: Inhibition of calf thymus topoisomerase 1-mediated relaxation of supercoiled pBR322 assessed as formation of nicked DNA at 1 to 50 uM after 15 mins using ethidium bromide staining by UV transilluminator; outline: as §1

Row | Structure (SMILES) | inhibition [1] | inhibition [2] | IC50 (HCT-116) [nM] | IC50 (MDA-MB-435) [nM] | topoisomerase I inhibition (qualitative call) [2] | IC50 (A549) [nM] | inhibition [3]
1 | CC[C@@]1(O)C(=O)OCc2c1cc1n(c2=O)Cc2cc3ccccc3nc2-1 | Dose-dependent effect | Active |  |  |  |  | 
2 | CCC1(O)CC(=O)OCc2c1cc1n(c2=O)Cc2c-1nc1ccc(OC)cc1c2C1CCCC1 (racemic) |  |  | 71.4 | 41.5 | Active | 730 | 
3 | CCC1(O)CC(=O)OCc2c1cc1n(c2=O)Cc2c-1nc1ccc(OC)cc1c2C1CCCCC1 (racemic) |  |  | 118 | 76.1 |  | 657 | 
4 | CCC1(O)CC(=O)OCc2c1cc1n(c2=O)Cc2c-1nc1ccc(OC)cc1c2C(=O)C1CC1 (racemic) |  |  | 5.93 | 48.2 |  | 2480 | 
5 | CCC1(O)CC(=O)OCc2c1cc1n(c2=O)Cc2c-1nc1ccc(OC)cc1c2C(=O)C1CCCC1 (racemic) | Dose-dependent effect |  | 2.17 | < 1 | Active | 430 | Active
6 | CCC1(O)CC(=O)OCc2c1cc1n(c2=O)Cc2c-1nc1ccc(OC)cc1c2C(=O)C1CCCCC1 (racemic) |  |  | 446 | < 1 |  | 669 | 
7 | CCC(=O)c1c2c(nc3ccc(OC)cc13)-c1cc3c(c(=O)n1C2)COC(=O)CC3(O)CC (racemic) |  |  | 56 | 63.3 |  | 8960 | 
8 | CCCC(=O)c1c2c(nc3ccc(OC)cc13)-c1cc3c(c(=O)n1C2)COC(=O)CC3(O)CC (racemic) |  |  | 268 | 198 |  | 14100 | 
9 | CCCCC(=O)c1c2c(nc3ccc(OC)cc13)-c1cc3c(c(=O)n1C2)COC(=O)CC3(O)CC (racemic) |  |  | 277 | 198 |  | 7030 | 
10 | CCCCCCC(=O)c1c2c(nc3ccc(OC)cc13)-c1cc3c(c(=O)n1C2)COC(=O)CC3(O)CC (racemic) |  |  | 317 | 133 | Active | 478 | 
11 | CCC1(O)CC(=O)OCc2c1cc1n(c2=O)Cc2c-1nc1ccc(OC)cc1c2C(=O)C(C)C (racemic) |  |  | 404 | 21.6 |  | 2270 | 
12 | CCC1(O)CC(=O)OCc2c1cc1n(c2=O)Cc2c-1nc1ccc(OC)cc1c2C(=O)c1ccco1 (racemic) | Dose-dependent effect |  | 294 | 2.18 | Active | < 1 | Active
13 | CCC1(O)CC(=O)OCc2c1cc1n(c2=O)Cc2c-1nc1ccc(OC)cc1c2C(=O)c1cccs1 (racemic) |  |  | 2190 | 1610 | Active | 607 | 
14 | CCC1(O)CC(=O)OCc2c1cc1n(c2=O)Cc2c-1nc1ccc(OC)cc1c2C(=O)c1ccccc1 (racemic) |  |  | 2940 | 2210 |  | 1770 | 
15 | CCC1(O)CC(=O)OCc2c1cc1n(c2=O)Cc2c-1nc1ccc(OC)cc1c2C(=O)c1ccc(Cl)cc1 (racemic) |  |  | 3020 | 2090 |  | 665 | 
16 | CCC1(O)CC(=O)OCc2c1cc1n(c2=O)Cc2c-1nc1ccc(OC)cc1c2C(=O)c1ccc(F)cc1 (racemic) |  |  | 13100 | 15900 |  | 7790 | 
17 | CCC1(O)CC(=O)OCc2c1cc1n(c2=O)Cc2c-1nc1ccc(OC)cc1c2C(=O)c1ccc(C)cc1 (racemic) |  |  | 8170 | 7170 |  | 3390 | 
18 | CCC1(O)CC(=O)OCc2c1cc1n(c2=O)Cc2c-1nc1ccc(OC)cc1c2C(=O)c1ccc(C(F)(F)F)cc1 (racemic) |  |  | 1910 | 1480 | Active | 625 | 
19 | CCC1(O)CC(=O)OCc2c1cc1n(c2=O)Cc2c-1nc1ccc(OC)cc1c2C(=O)c1ccc(OC)cc1 (racemic) |  |  | 2070 | 16300 |  | 9250 | 
20 | CCC1(O)CC(=O)OCc2c1cc1n(c2=O)Cc2c-1nc1ccc(OC)cc1c2C(=O)c1cc(C)cc(C)c1 (racemic) |  |  | 26300 | > 100000 |  | 48000 | 
21 | CCC1(O)CC(=O)OCc2c1cc1n(c2=O)Cc2c-1nc1ccc(OC)cc1c2C(=O)c1ccc2ccccc2c1 (racemic) |  |  | 22800 | > 100000 |  | > 100000 | 
22 | CC[C@@]1(O)C(=O)OCc2c1cc1n(c2=O)Cc2cc3c(CN(C)C)c(O)ccc3nc2-1 [TOPOTECAN] |  |  | 1100 | 448 |  | 3160 | 
